Measured values as given in ChEMBL document CHEMBL1157759, “Discovery of GS-9131: Design, synthesis and optimization of amidate prodrugs of the novel nucleoside phosphonate HIV reverse transcriptase (RT) inhibitor GS-9148” (Bioorg Med Chem, 2010).

Legend:
[1] = Clearance in iv dosed Beagle dog after 24 hrs; settings: in vivo
[2] = Oral bioavailability in Beagle dog; settings: in vivo
[3] = Bioavailability in iv dosed Beagle dog; settings: in vivo
[4] = test system: Human immunodeficiency virus 1; assay: Antiviral activity against HIV1 3B infected in human MT2 cells assessed as inhibition of virus-induced cytopathic effect after 5 days by XTT assay; format: functional, organism-based
[5] = Hydrolytic stability assessed as compound degradation per ug of protein at 10 uM after 90 mins by scintillation counting in presence of human recombinant cathepsin A; settings: 1.5 h
PBMC [6] = assay: Metabolic stability in cathepsin A-overexpressing human PBMC assessed as compound degradation per ug of protein at 10 uM after 120 mins by scintillation counting; settings: 2 h, 30 µM
[7] = Half life in dog hepatocytes at 2 uM by LC/MS/MS analysis; settings: for half-life at 2 µM: t1/2; for t1/2: 2 µM
[8] = Half life in dog intestine S9 fraction at 2 uM by LC/MS/MS analysis; settings: for half-life at 2 µM: intestine S9 fraction, t1/2
[9] = target: Human immunodeficiency virus type 1 reverse transcriptase (Human immunodeficiency virus 1, UniProt Q72547); assay: Inhibition of HIV1 reverse transcriptase
[10] = target: T1, DNA polymerase subunit gamma-1 (Homo sapiens) (UniProt P54098); assay: Inhibition of human recombinant DNA polymerase gamma by scintillation counting
T1 sequence (whole entry): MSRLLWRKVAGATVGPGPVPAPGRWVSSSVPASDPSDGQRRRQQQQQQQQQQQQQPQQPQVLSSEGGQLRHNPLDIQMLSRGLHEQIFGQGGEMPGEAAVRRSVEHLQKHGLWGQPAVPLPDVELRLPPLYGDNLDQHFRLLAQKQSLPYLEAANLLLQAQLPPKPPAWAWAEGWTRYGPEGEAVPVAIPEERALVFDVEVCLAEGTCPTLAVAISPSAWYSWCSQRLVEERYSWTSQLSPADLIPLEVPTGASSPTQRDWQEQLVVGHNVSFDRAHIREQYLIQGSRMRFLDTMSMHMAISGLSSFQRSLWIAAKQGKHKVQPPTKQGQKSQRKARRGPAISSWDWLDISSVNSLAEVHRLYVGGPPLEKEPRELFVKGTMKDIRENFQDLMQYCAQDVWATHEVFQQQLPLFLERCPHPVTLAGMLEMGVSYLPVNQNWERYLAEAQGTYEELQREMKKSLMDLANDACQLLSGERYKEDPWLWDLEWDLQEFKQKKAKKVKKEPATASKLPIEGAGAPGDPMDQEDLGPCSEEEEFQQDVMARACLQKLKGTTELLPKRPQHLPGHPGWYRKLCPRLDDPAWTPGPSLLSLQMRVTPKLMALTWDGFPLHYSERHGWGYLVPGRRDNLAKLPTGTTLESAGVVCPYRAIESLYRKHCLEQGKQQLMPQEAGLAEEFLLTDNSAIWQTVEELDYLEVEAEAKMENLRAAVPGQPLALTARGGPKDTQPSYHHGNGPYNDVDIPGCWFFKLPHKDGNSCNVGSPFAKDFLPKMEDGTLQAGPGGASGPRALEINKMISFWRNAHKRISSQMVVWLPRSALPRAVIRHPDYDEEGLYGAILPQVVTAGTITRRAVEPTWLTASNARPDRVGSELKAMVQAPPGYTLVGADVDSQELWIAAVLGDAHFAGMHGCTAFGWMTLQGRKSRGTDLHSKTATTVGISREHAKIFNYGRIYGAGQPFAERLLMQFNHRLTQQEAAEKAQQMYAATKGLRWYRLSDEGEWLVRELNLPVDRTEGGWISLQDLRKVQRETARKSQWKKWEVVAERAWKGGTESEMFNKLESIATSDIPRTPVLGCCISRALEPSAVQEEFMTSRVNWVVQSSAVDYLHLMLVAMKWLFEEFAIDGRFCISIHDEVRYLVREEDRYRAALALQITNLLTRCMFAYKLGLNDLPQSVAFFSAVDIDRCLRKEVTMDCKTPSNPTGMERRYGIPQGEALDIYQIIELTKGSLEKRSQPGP

[11] = Selectivity for inhibition of HIV wild type reverse transcriptase over inhibition of human recombinant DNA polymerase gamma
PBMC [12] = assay: Drug metabolism in Beagle dog PBMC assessed as 5-[(6-Amino-purin-9-yl)-4-fluoro-2,5-dihydro-furan-2-yloxymethyl] phosphonic acid diphosphate level after 5 hrs; format: ADME, cell-based, Canis lupus familiaris
Procedure, shortened: (§1)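 Beagle dogs were given a single oral dose of 3 mg/kg. The prodrug was followed in plasma. The parent diacid and its active diphosphate metabolite were followed inside isolated PBMCs over time after dosing. Plasma half-life and PBMC-to-plasma levels were derived from these time-course profiles.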

[13] = Cytotoxicity against human MT2 cells after 5 days by XTT assay
[14] = Half life in human hepatocytes at 2 uM by LC/MS/MS analysis; settings: t1/2
[15] = Half life in human intestine S9 fraction at 2 uM by LC/MS/MS analysis
[16] = Drug metabolism in Beagle dog assessed as ratio of GS-9148 level in PBMC to plasma at 3 mg/kg, po up to 20 mins; format: ADME, organism-based, Canis lupus familiaris; design: dose 3 mg/kg, route oral; settings: in vivo, 2 h, in the assay text read “up to 2 hrs” for “up to 20 mins”; procedure, shortened: as §1
[17] = Cytotoxicity against human HepG2 cells assessed as inhibition of mitochondrial DNA replication after 14 days; settings: read-out: MTC50
[18] = Human immunodeficiency virus 1, 3B, MT2, 120 h

| SMILES | clearance at 24 h [1] [L/h/kg] | EC50 ([4]; mt2) [µM] | Activity [5] [pmol/min] | Activity (PBMC [6]) [pmol/min] | half-life at 2 µM [7] [min] | half-life at 2 µM [8] [min] | CC50 at 120 h [13] [µM] | other results |
| --- | --- | --- | --- | --- | --- | --- | --- | --- |
| CC(C)OC(=O)[C@H](C)N[P@](=O)(CO[C@H](C)Cn1cnc2c(N)ncnc21)Oc1ccccc1 [TENOFOVIR ALAFENAMIDE] | 2.23 |  |  |  |  |  |  | bioavailability [2]: 21% |
| C[C@H](NP(=O)(CO[C@@H]1C=C(F)[C@H](n2cnc3c(N)ncnc32)O1)Oc1ccccc1)C(=O)OC1CCC1.Cl.Cl (some centres not stated) |  | 0.021 | 23997 | 19 | 52 | 3.9 |  | bioavailability [3]: 18% |
| C[C@H](NP(=O)(CO[C@@H]1C=C(F)[C@H](n2cnc3c(N)ncnc32)O1)Oc1ccccc1)C(=O)OC1CCC1 (stereo in doubt; 18r(A)) [(2S)-CYCLOBUTYL 2-((((2R,5R)-5-(6-AMINO-9H-PURIN-9-YL)-4-FLUORO-2,5-DIHYDROFURAN-2-YLOXY)METHYL)(PHENOXY)PHOSPHORYLAMINO)PROPANOATE (ENANTIOMERIC MIX)] |  | > 0.045 | 2527 | 3.2 | 140 |  |  | bioavailability [3]: 9.8%; t1/2 ([8]; s9, 2 µM, 2 µM): 32 min |
| Nc1ncnc2c1ncn2[C@@H]1O[C@H](OCP(=O)(O)OP(=O)(O)OP(=O)(O)O)C=C1F |  |  |  |  |  |  |  | IC50 [9]: 1.9 µM; Activity [10]: 100 µM; fold change (FC) [11]: > 130; Activity (PBMC [12]): > 9 µM |
| C[C@H](NP(=O)(CO[C@@H]1C=C(F)[C@H](n2cnc3c(N)ncnc32)O1)Oc1ccccc1)C(=O)OC1CCC1 (stereo in doubt; 18r) [(2S)-CYCLOBUTYL 2-((((2R,5R)-5-(6-AMINO-9H-PURIN-9-YL)-4-FLUORO-2,5-DIHYDROFURAN-2-YLOXY)METHYL)(PHENOXY)PHOSPHORYLAMINO)PROPANOATE (ENANTIOMERIC MIX)] | 2.76 | 0.036 | 18150 | 7.7 |  | 25 | 57 | t1/2 [7]: 100 min; half-life at 2 µM [14]: 98 min; half-life at 2 µM [15]: 122 min |
| Nc1ncnc2c1ncn2[C@@H]1O[C@H](OCP(=O)(O)O)C=C1F [GS-9148] |  |  |  |  |  |  | > 100 | Ratio [16]: 10; EC50 [4, 18]: 10.6 µM; CC50 at 336 h [17]: > 300 µM |
| CC(C)COC(=O)[C@H](Cc1ccccc1)NP(=O)(CO[C@@H]1C=C(F)[C@H](n2cnc3c(N)ncnc32)O1)Oc1ccccc1 (some centres not stated) | 3.7 |  | 29655 | 31 | 28 | 8.3 | 38.3 | bioavailability [2]: 2.6%; EC50 [4, 18]: 0.006 µM |
| CC(C)OC(=O)[C@H](C)NP(=O)(CO[C@@H]1C=C(F)[C@H](n2cnc3c(N)ncnc32)O1)Oc1ccccc1 (stereo in doubt; 24) [(2S)-ISOPROPYL 2-(((2R,5R)-5-(6-AMINO-9H-PURIN-9-YL)-4-FLUORO-2,5-DIHYDROFURAN-2-YLOXY)(PHENOXY)PHOSPHORYLAMINO)PROPANOATE (ENANTIOMERIC MIX)] |  | 0.0092 | 35000 | 20 |  | 15 | 139 | t1/2 [7]: 103 min; half-life at 2 µM [14]: 159 min; half-life at 2 µM [15]: 106 min |
